# Activity calls are given as the source filed them. The rule behind the calls is not given here.
# Key:
# Trypanosoma cruzi [1] = experiment: (§1) Antitrypanosomal activity against Trypanosoma cruzi MHOM/Pe/2011/Arequipa;DTU 5 bloodstream trypomastigote infected in BALB/c mouse assessed as parasite-free adipose tissue in chronic phase at 20 mg/kg/day, po administered for 5 consecutive days starting from day 70 post infection followed by cyclophosphamide induced immunosuppression on day 80 post infection measured after day 100 post infection by PCR method relative to control; type: functional
# How it was run: (§2)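 Female BALB/c mice (10–12 weeks, three per group) were infected i.p. with 5 × 10^5 Arequipa bloodstream trypomastigotes. Dosing was oral, 20 mg/kg/day for 5 days, as a suspension in 5% DMSO/0.5% HPMC. Cyclophosphamide 200 mg/kg i.p. was given at day 80 pi. At necropsy (day 100) tissues were tested by PCR on the splice leader region (primers TC/TC1, 300 bp). Scored as x/3 mice positive.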
# Trypanosoma cruzi [2] = experiment: as §1, with “parasitemia reactivation” for “parasite-free adipose tissue”, “infection” for “infection measured after day 100 post infection”, “Neubauer chamber” for “PCR method”; type: functional
# How it was run: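 Female BALB/c mice (three per group) were infected i.p. with 5 × 10^5 Arequipa bloodstream trypomastigotes and treated orally at 20 mg/kg/day for 5 days (vehicle 5% DMSO/0.5% HPMC). Once parasitemia was undetectable (day 80 pi), cyclophosphamide 200 mg/kg was given i.p. Bloodstream parasites were then counted to give % reactivation versus untreated controls.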
# Trypanosoma cruzi [3] = experiment: Antitrypanosomal activity against Trypanosoma cruzi TINF/CH/1956/Tulahuen;DTU 6 epimastigotes measured after 72 hrs by Neubauer hemocytometer; type: functional, organism-based; settings: TINF/CH/1956/Tulahuen;DTU 6, 72 h
# Trypanosoma cruzi [4] = experiment: Antitrypanosomal activity against Trypanosoma cruzi MHOM/Pe/2011/Arequipa;DTU 5 epimastigotes measured after 72 hrs by Neubauer hemocytometer; type: functional, organism-based; settings: MHOM/Pe/2011/Arequipa;DTU 5, 72 h
# [5] = Selectivity index, ratio of IC50 for African green monkey Vero cells to IC50 for Trypanosoma cruzi TINF/CH/1956/Tulahuen;DTU 6; type: toxicity; settings: read-out: Selectivity Index
# How it was run: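 SI = Vero IC50 / epimastigote IC50. Vero cells were grown in RPMI-1640 with 10% FBS, seeded at 0.8 × 10^4 cells/well, exposed to 10.0–200.0 µM for 72 h, then given MTT for 4 h. Epimastigotes were grown in MTL with 10% FBS at 28 °C, 5 × 10^5/mL, exposed to 6.3–50 µM for 48 h, then resazurin for 24 h (570/600 nm). IC50s came from nonlinear regression.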
# Trypanosoma cruzi [6] = experiment: Antitrypanosomal activity against Trypanosoma cruzi MHOM/Pe/2011/Arequipa;DTU 5 amastigote forms measured after 72 hrs by Giemsa staining based assay; type: functional, organism-based; settings: MHOM/Pe/2011/Arequipa;DTU 5, 72 h
# How it was run: (§3)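 Vero cells (1 × 10^4/well, on coverslips) left to adhere 24 h at 37 °C, 5% CO2, then infected with trypomastigotes at MOI 10:1 for 24 h. Free parasites were removed by three PBS washes. Compounds at 3.1, 6.25, 12.5, 25 and 50 µM were incubated 72 h, and amastigotes were counted after Giemsa staining. Triplicates, two separate experiments; IC50 by nonlinear regression.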
# Trypanosoma cruzi [7] = experiment: Antitrypanosomal activity against Trypanosoma cruzi IRHOD/CO/2008/SN3;DTU 1 amastigote forms measured after 72 hrs by Giemsa staining based assay; type: functional, organism-based; settings: IRHOD/CO/2008/SN3;DTU 1, 72 h; how it was run: as §3
# [8] = Selectivity index, ratio of IC50 for African green monkey Vero cells to IC50 for Trypanosoma cruzi IRHOD/CO/2008/SN3;DTU 1 amastigote forms; type: toxicity; settings: read-out: Selectivity Index
# How it was run: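 Vero cells (1 × 10^4/well) were infected with trypomastigotes at MOI 10:1 for 24 h and washed with PBS. They were then exposed to 3.1–50 µM for 72 h at 37 °C in 5% CO2, and amastigotes were counted after Giemsa staining. Triplicates in two determinations; nonlinear regression.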
# Trypanosoma cruzi [9] = experiment: as §1, with “bone marrow” for “adipose tissue”, “acute” for “chronic”, “8” for “70”; type: functional; how it was run: as §2
# Trypanosoma cruzi [10] = experiment: as §1, with “brain” for “adipose tissue”; type: functional; how it was run: as §2
# Trypanosoma cruzi [11] = experiment: as §1, with “oesophagus” for “adipose tissue”, “acute” for “chronic”, “8” for “70”; type: functional; how it was run: as §2
# [12] = (§4) Toxicity in BALB/c mouse infected with Trypanosoma cruzi MHOM/Pe/2011/Arequipa;DTU 5 bloodstream trypomastigote assessed as decrease in serum lactate dehydrogenase level in acute phase at 20 mg/kg/day,po administered for 5 consecutive days starting from day 8 post infection and measured at day 14 post infection by biochemical analysis relative to control; type: organism-based; design: scale not given: the % may be the effect or the level left; settings: in vivo
# How it was run: (§5)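 Female BALB/c mice (10–12 weeks, 14–20 g; groups of three) were infected i.p. with 5 × 10^5 Arequipa bloodstream trypomastigotes. Dosing was oral at 20 mg/kg/day for 5 days, from day 8 pi (acute) or day 70 pi (chronic), as a 2 mg/ml suspension in 5% DMSO/0.5% HPMC; controls received vehicle. Cyclophosphamide 200 mg/kg i.p. was given at day 80 pi. Serum was collected 2 days post-treatment and at necropsy by cardiac puncture and compared with infected untreated controls.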
# [13] = as §4, with “chronic” for “acute”, “mg/kg/day, po” for “mg/kg/day,po”, “70” for “8”, “76” for “14”, “infection” for “infection by biochemical analysis”; type: organism-based; design: scale not given: the % may be the effect or the level left; settings: in vivo; how it was run: as §5
# [14] = Toxicity in BALB/c mouse infected with Trypanosoma cruzi MHOM/Pe/2011/Arequipa;DTU 5 bloodstream trypomastigote assessed as decrease in serum creatine kinase muscle to brain ratio level in chronic phase at 20 mg/kg/day, po administered for 5 consecutive days starting from day 70 post infection measured on day 100 post infection relative to control; type: organism-based; design: scale not given: the % may be the effect or the level left; settings: in vivo; how it was run: as §5
# Trypanosoma cruzi [15] = experiment: Antitrypanosomal activity against Trypanosoma cruzi MHOM/Pe/2011/Arequipa;DTU 5 epimastigote assessed as change in RNA level at IC50 measured after 72 hrs by acridine orange staining based flow cytometry relative to control; type: functional
# How it was run: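 They were stained with rhodamine 123 or acridine orange and analysed by flow cytometry. Index of variation = (TM−CM)/CM, from median fluorescence of treated (TM) and untreated (CM) parasites.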
# Trypanosoma cruzi [16] = experiment: Antitrypanosomal activity against Trypanosoma cruzi MHOM/Pe/2011/Arequipa;DTU 5 bloodstream trypomastigotes infected in BALB/c mouse assessed as reduction in serum Ig-G level in chronic phase at 20 mg/kg/day, po administered for 5 consecutive days starting from day 70 post infection followed by cyclophosphamide induced immunosuppression on day 80 post infection and measured at day 100 post infection by ELISA; type: functional, organism-based
# How it was run: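 Sera came from infected BALB/c mice (three per group) dosed orally at 20 mg/kg/day for 5 days. Sampling points: 2 days after treatment, the day before immunosuppression (acute only) and necropsy day. Anti-T. cruzi IgG was measured by indirect ELISA using parasite Fe-SOD as antigen, read as OD at 492 nm.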
# Trypanosoma cruzi [17] = experiment: Antitrypanosomal activity against Trypanosoma cruzi MHOM/Pe/2011/Arequipa;DTU 5 epimastigote assessed as effect on acetate excretion at IC50 after 72 hrs by H NMR method relative to control; type: functional, organism-based
# How it was run: (§6)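 Cells were spun at 800 × g for 10 min and culture supernatants analysed by 1H NMR. Catabolite peaks were expressed as % variation versus untreated parasites.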
# Trypanosoma cruzi [18] = experiment: Antitrypanosomal activity against Trypanosoma cruzi MHOM/Pe/2011/Arequipa;DTU 5 epimastigote assessed as effect on ethanol excretion at IC50 after 72 hrs by H NMR method relative to control; type: functional, organism-based; how it was run: as §6
Compound,Activity (Trypanosoma cruzi [1]) [%],Activity (Trypanosoma cruzi [2]) [%],IC50 (Trypanosoma cruzi [3]) [µM],IC50 (Trypanosoma cruzi [4]) [µM],selectivity ratio [5],IC50 (Trypanosoma cruzi [6]) [µM],IC50 (Trypanosoma cruzi [7]) [µM],selectivity ratio [8],Activity (Trypanosoma cruzi [9]) [%],Activity (Trypanosoma cruzi [10]) [%],Activity (Trypanosoma cruzi [11]) [%],Activity [12],Activity [13],Activity [14],Activity (Trypanosoma cruzi [15]) [%],Activity (Trypanosoma cruzi [16]),Activity (Trypanosoma cruzi [17]),Activity (Trypanosoma cruzi [18])
O=C(CCN1CCN(c2ccc(Cl)cc2)CC1)c1ccc(O)cc1,63,20,10.6,18.6,9.8,5.1,4.5,23.2,50,63,50,<= 20%,<= 10%,<= 20%,-5.1,Active,Active,Active
O=C(Cn1ccnc1[N+](=O)[O-])NCc1ccccc1 [BENZNIDAZOLE],38,40,25.3,26.2,> 7.9,3,4.4,> 45.6,25,38,25,<= 10%,<= 10%,<= 10%,-4.7,Active,Active,Active
O=C(CCN1CCN(c2ccc(C(F)(F)F)cc2)CC1)c1ccc(O)cc1,50,30,14.8,22.7,7.2,6.2,6.6,16.2,13,50,13,<= 20%,<= 20%,<= 30%,-4.2,Active,Active,Active

# Source: ChEMBL document CHEMBL4402517, “Rational modification of Mannich base-type derivatives as novel antichagasic compounds: Synthesis, in vitro and in vivo evaluation” (Bioorg Med Chem, 2019)
